# Legend:
# [1] = test system: CAG myeloma cells; experiment: Caspase3/7-GLO apoptosis assay, CAG; type: cell-based, human
# Summary of the method: (§1)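 Myeloma cells in complete medium were pre-treated for 1 hr with JNK inhibitor or DMSO vehicle, then given or not given 30 μM test peptide, for 9 hr total. Caspase 3/7 activity was read by Caspase3/7-GLO luminescence and expressed as fold increase over vehicle alone (set to 1.0).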
# [2] = test system: MM.1R myeloma cells; experiment: Caspase3/7-GLO apoptosis assay, MM.1R; type: cell-based, human; conditions: MM.1R cells
# Summary of the method: as §1
# [3] = target: IGF1R and αvβ5 integrin complex with Sdc1 (Homo sapiens, UniProt P06756+P08069+P18084); experiment: Immunoprecipitation of Sdc1 with competing SSTN peptides; type: binding
# Sequence of IGF1R and αvβ5 integrin complex with Sdc1 (P08069 31-736 limits assumed): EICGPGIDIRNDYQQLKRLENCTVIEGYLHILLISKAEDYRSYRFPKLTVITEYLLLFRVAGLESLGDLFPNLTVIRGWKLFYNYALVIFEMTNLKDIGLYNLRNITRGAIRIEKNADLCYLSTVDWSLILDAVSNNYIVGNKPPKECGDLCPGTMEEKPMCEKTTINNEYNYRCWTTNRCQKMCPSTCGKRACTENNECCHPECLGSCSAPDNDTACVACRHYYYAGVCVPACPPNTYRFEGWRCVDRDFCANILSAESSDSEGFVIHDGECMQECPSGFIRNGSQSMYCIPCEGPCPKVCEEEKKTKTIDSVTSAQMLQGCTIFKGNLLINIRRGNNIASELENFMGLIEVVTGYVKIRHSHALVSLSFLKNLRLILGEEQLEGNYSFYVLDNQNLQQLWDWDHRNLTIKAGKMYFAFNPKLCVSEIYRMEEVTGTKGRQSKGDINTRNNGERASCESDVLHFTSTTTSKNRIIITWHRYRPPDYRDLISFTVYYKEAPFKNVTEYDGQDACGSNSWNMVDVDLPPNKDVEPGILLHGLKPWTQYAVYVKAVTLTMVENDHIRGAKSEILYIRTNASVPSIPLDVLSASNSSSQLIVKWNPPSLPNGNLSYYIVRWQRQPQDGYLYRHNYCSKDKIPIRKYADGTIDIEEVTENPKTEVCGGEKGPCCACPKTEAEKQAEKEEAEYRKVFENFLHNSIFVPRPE
# Sequence of IGF1R and αvβ5 integrin complex with Sdc1 (P08069 741-1367 limits assumed): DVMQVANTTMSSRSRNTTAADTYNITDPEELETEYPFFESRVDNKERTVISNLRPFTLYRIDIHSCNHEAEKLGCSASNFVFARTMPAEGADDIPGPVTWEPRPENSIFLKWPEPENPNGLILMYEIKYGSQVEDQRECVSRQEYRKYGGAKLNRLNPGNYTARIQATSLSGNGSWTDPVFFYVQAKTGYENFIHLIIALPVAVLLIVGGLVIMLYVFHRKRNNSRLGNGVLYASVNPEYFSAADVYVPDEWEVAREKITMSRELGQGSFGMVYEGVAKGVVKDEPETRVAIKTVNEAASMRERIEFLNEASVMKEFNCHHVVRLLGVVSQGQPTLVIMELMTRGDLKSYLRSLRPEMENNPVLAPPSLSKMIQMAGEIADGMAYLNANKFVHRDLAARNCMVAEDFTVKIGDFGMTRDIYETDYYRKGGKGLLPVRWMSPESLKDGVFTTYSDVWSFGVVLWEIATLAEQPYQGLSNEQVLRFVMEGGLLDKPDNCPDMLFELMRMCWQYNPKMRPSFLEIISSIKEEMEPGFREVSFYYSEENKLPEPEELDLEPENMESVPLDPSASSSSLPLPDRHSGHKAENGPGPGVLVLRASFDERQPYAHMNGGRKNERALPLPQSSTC
# Sequence of IGF1R and αvβ5 integrin complex with Sdc1 (P06756 31-889 limits assumed): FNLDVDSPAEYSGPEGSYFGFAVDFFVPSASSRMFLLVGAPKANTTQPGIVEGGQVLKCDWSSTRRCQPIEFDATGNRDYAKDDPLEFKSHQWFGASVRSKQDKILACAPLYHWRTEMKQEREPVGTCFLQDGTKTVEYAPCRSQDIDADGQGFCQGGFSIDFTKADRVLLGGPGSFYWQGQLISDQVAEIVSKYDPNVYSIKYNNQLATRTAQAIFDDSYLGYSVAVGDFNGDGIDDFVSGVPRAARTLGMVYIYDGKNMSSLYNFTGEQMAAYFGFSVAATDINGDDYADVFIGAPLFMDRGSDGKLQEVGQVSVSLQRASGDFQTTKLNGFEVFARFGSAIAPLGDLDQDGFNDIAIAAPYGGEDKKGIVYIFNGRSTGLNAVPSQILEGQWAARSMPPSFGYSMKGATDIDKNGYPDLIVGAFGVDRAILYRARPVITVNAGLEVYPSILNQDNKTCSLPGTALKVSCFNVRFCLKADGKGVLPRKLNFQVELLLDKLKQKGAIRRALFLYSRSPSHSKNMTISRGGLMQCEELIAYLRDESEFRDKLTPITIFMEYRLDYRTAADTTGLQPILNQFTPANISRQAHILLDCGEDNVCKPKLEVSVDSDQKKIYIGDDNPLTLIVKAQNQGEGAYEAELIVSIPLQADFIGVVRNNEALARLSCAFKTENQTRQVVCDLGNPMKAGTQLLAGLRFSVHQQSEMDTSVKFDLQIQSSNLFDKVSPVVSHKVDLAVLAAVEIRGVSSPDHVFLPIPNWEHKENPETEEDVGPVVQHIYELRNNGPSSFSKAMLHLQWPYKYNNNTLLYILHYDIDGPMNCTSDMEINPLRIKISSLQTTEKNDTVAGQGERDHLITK
# Sequence of IGF1R and αvβ5 integrin complex with Sdc1 (P06756 891-1048 limits assumed): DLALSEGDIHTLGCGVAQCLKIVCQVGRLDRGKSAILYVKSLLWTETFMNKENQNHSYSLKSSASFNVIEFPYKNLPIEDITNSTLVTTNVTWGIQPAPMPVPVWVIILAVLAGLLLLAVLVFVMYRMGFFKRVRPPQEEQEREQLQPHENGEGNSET
# Sequence of IGF1R and αvβ5 integrin complex with Sdc1 (P18084 24-799): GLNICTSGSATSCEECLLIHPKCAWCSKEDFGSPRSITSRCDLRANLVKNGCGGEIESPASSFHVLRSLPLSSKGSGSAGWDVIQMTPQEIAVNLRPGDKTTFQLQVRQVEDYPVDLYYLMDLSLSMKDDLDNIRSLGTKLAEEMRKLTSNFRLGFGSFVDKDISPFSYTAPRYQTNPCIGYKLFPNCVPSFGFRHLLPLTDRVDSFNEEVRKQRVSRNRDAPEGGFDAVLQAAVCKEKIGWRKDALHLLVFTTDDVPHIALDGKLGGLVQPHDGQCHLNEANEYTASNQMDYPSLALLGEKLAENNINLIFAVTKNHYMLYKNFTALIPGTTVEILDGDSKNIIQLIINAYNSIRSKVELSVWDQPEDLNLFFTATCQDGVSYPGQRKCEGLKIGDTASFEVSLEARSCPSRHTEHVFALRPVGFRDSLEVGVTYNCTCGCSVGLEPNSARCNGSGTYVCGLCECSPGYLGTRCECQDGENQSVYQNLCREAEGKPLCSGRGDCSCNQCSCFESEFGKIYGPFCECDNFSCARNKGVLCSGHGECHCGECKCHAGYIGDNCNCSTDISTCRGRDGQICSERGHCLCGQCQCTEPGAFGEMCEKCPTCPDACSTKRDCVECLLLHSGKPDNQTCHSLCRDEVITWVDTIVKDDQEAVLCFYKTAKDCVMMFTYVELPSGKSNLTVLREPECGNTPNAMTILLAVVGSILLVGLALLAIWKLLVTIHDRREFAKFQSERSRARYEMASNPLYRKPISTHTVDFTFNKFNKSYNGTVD
# Summary of the method: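 CAG cell lysates from suspension culture were immunoprecipitated with isotype-matched control mIgG1 or mAbs to Sdc1 (B-A38), αvβ5 integrin (P1F6) and/or IGF1R (JBW902), in the presence of test peptide (1 μM) or a variant peptide (1, 3 or 10 μM). Precipitates were probed for Sdc1, IGF1R and αvβ5 integrin.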
# [4] = test system: CAG, RPMI-8226, KMS-12, U266, MM.1R myeloma cells; experiment: Cell growth assay, human myeloma cells; type: cell-based; conditions: three-day growth assay, relative to SSTNIGF1R
# Summary of the method: (§2)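 Myeloma cells (2.5 × 10^4/well) were grown in RPMI 1640 with 4 mM L-glutamine, 10% FBS and 0.05 mM β-mercaptoethanol; CAG cells also received 40 μg/mL Geneticin. Cells were grown with 30 μM test peptide or its variant for 3 days at 37 °C, 7.5% CO2. Cell number was read by CellTiter-GLO as % increase relative to untreated cells.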
# [5] = test system: HMEC-1 endothelial cells; experiment: Cell growth assay, HMEC-1; type: cell-based, human; conditions: 30 μM peptide, 3 days
# Summary of the method: (§3)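 Endothelial cells (1–2 × 10^3/well) were grown in complete medium with 30 μM test peptide or its variant for 3 days at 37 °C, 7.5% CO2. Cell number was read by CellTiter-GLO and expressed as % increase relative to untreated cells.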
# [6] = test system: CAG myeloma xenografts; experiment: CAG myeloma xenograft growth and tumor angiogenesis in nude mice; type: in vivo, mouse; conditions: Alzet pump 3.65 mg/kg/day, 4 weeks
# [7] = test system: HUVEC endothelial cells; experiment: Cell growth assay, HUVEC; type: cell-based, human; conditions: 30 μM peptide, 3 days, Sdc1-positive HUVEC
# Summary of the method: as §3
# [8] = test system: HUVECs; experiment: Stress and apoptosis marker antibody array, HUVEC; type: cell-based, human; conditions: 30 μM, 24 hr
# [9] = test system: CAG and MM.1R myeloma cells; experiment: Stress and apoptosis marker antibody array, myeloma cells; type: cell-based, human; conditions: CAG and MM.1R cells, 30 μM, over 9 hr
# [10] = Peptide stability in mouse serum; type: in vitro ADME; conditions: data not shown
# [11] = test system: CAG cells; experiment: ApoTox-GLO viability/apoptosis and TUNEL assay in CAG cells; type: cell-based, human; conditions: 24 hr
# Summary of the method: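 CAG cells (2.5 × 10^4/well) were grown in complete medium with 1–30 μM test peptide for 24 hr at 37 °C. Viability and caspase activation/apoptosis were read by ApoTox-GLO as % of untreated cells.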
# [12] = test system: P3X63Ag8 myeloma cells; experiment: Cell growth assay, mouse myeloma cells; type: cell-based; conditions: 30 μM peptide, three-day treatment, complete medium
# Summary of the method: as §2
# [13] = test system: ASK1; type: cell-based, human; conditions: CAG and MM.1R cells, 10 μM
# Summary of the method: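 ASK1 or Sdc1 was immunoprecipitated from cell lysates (0.5–1.0 mg input per sample), with or without competing test peptide. Lysis buffer contained protease and phosphatase inhibitors. Blots were probed for co-precipitated ASK1 and Sdc1, total ASK1, and phospho-ASK1 (pThr838/Thr845, pSer83, pSer966/Ser967).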
# [14] = test system: HaCaT keratinocytes; experiment: Cell growth assay, HaCaT; type: cell-based, human; conditions: 3, 10 or 30 μM peptide, 3 days
# Summary of the method: (§4)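 Adherent cells (1–2 × 10^3/well) were grown with 3, 10 or 30 μM test peptide for 3 days at 37 °C. Carcinoma lines were kept in DMEM with 4 mM L-glutamine, 10% FBS and penicillin/streptomycin; SCC lines also received 1 μg/mL hydrocortisone. Cell number was read by CellTiter-GLO as % increase relative to untreated cells.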
# [15] = test system: UM-SCC47, SCC25, MDA-MB-468, MDA-MB-231, MCF-7 and SKBr3 carcinoma cells; experiment: Cell growth assay, head and neck and breast carcinoma cell panel; type: cell-based, human; conditions: 3, 10 or 30 μM peptide, 3 days
# Summary of the method: as §4
# [16] = test system: MDA-MB-231 breast carcinoma cells; experiment: Stress and apoptosis marker antibody array, MDA-MB-231; type: cell-based, human; conditions: MDA-MB-231, 30 μM, up to 24 hr; compared with HUVEC response
# Summary of the method: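 MDA-MB-231 cells in complete medium were treated with or without 30 μM test peptide for 1, 3, 9 or 24 hr. Whole-cell lysates from equal cell equivalents were run on a stress and apoptosis signalling antibody array. Relative fluorescence at 700 nm was read per target, in two separate experiments.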
# [17] = test system: HUVEC(Sdc1−); experiment: Cell growth assay, HUVEC isolate lacking Sdc1; type: cell-based, human; conditions: 30 μM peptide, 3 days
# Summary of the method: as §3
# [18] = Peptide stability in bovine serum; type: in vitro ADME; conditions: data not shown
# [19] = test system: MCF10A breast epithelial cells; experiment: Cell growth assay, MCF10A; type: cell-based, human; conditions: 3, 10 or 30 μM peptide, 3 days
# Summary of the method: as §4
# [20] = 1 μM JNK-IN-8 with 30 μM SSTNIGF1R, 9 hr
# [21] = 10 μM SP600125 with SSTNIGF1R, data not shown
compound,measurement,setting,value
Cc1cc(NC(=O)c2cccc(NC(=O)/C=C/CN(C)C)c2)ccc1Nc1nccc(-c2cccnc2)n1 [JNK-IN-8],block of SSTNIGF1R-induced caspase 3/7 activation,[1]; [20],complete block
same,block of SSTNIGF1R-induced caspase 3/7 activation,[2]; [20],complete block
Oc1c2ccccc2c2c3c(cccc13)N=N2 [SP600125],block of SSTNIGF1R-induced caspase 3/7 activation,[1]; [21],Near identical results
same,block of SSTNIGF1R-induced caspase 3/7 activation,[2]; [21],Near identical results
SSTNIGF1R-T: truncated synstatin peptide comprising amino acids 94–119 of Sdc1 (AGEKPEEGEPVLHVEAEPGFTARDKE),disruption of capture of IGF1R and αvβ5 integrin by Sdc1,"[3]; 1, 3 or 10 μM peptide, myeloma cell lysates",disrupts capture of IGF1R and αvβ5 integrin by Sdc1
same,fold less effective than SSTNIGF1R at disrupting IGF1R capture by Sdc1,"[3]; myeloma cells, relative to SSTNIGF1R",3–10 fold
same,fold less effective than SSTNIGF1R at causing myeloma cell loss,[4],3–10 fold
same,growth of HMEC-1 endothelial cells,[5],without effect
same,effect on tumor angiogenesis,[6]; MECA-32 staining intensity,no significant effect
same,growth of HUVEC endothelial cells,[7],without effect
SSTNIGF1R: peptide that inhibits IGF1R capture by Sdc1; comprised of amino acids 92–119 in mouse Sdc1 (LPAGEKPEEGEPVLHVEAEPGFTARDKE),apoptosis markers (antibody array),[8],"Activation of the JNK pathway and caspase-3, and a reduction in levels of IkBα"
same,apoptosis markers (antibody array),[9],"increased phosphorylation of p53 (Ser15), activation of JNK and activation of caspase-3"
same,activity retained after incubation in mouse serum,[10],retains full activity
same,apoptosis by TUNEL assay,[11]; 30 μM,DNA fragmentation
same,apoptosis: caspase activation (ApoTox-GLO),[11]; 1–30 μM,executioner caspase activation
same,cell viability (ApoTox-GLO),[11]; 1–30 μM,significant loss of viability
same,growth of mouse myeloma cells,[12],significantly reduced
same,co-immunoprecipitation of ASK1 with Sdc1,[13],prevented
same,growth of HMEC-1 endothelial cells,[5],inhibits the growth
same,reduction of blood vessel density in residual tumors,[6]; MECA-32 staining intensity,over 90%
same,tumors eradicated,"[6]; nude mice, CAG tumors, 8 tumors per cohort",3 of the 8
same,growth of HUVEC endothelial cells,[7],inhibits the growth
same,growth of non-transformed HaCaT keratinocytes,[14],unaffected
same,growth of head and neck and breast carcinoma cells,[15],reduced growth
same,increase in caspase 3/7 activity relative to vehicle,"[1]; 30 μM SSTNIGF1R alone, 9 hr",~5 fold
same,apoptosis markers (antibody array),[16],almost identical apoptotic response
same,growth of HUVEC isolate lacking Sdc1,[17],insensitive
same,activity retained after incubation in bovine serum,[18],retains full activity
same,growth of non-transformed MCF10A breast epithelial cells,[19],unaffected

# Source: paper PMC5010496 (Cancer research, 2016)
